Results from publication PMC9585582 (ACS Bio & Med Chem Au, 2022).
Like-named read-outs stand apart in the source and are kept apart here.

Tests used:
[1] = test system: microtubules (taxane binding site) in living HeLa cells; experiment: Competition binding assay with PB-GABA-Taxol in living HeLa cells; details: read-out: cellular Ki; PB-GABA-Taxol 1.5 μM, verapamil 100 μM, 37 °C, 4% FBS, 3 h, 60K cells/well
[2] = molecular target: cross-linked microtubules; details: cited from earlier work; for Kd: read-out: biochemical Kd; for Ki: read-out: biochemical Ki
[3] = Cytotoxicity toward HeLa cells after 48 h by flow cytometry; type: cell-based; details: human
[4] = test system: microtubule network of HeLa cells; experiment: Confocal microscopy of HeLa cells expressing mScarlet-α-Tubulin; type: cell-based; details: 1 h at 37 °C
Method in brief: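 HeLa cells transiently transfected to express mScarlet-α-tubulin. Live cells were treated with microtubule modulators for 1 h at 37 °C, and microtubule-network phenotypes were imaged by confocal microscopy.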

[5] = test system: taxane binding site in living cells; details: read-out: Ki by confocal microscopy; cited from earlier work
[6] = test system: microtubules in living HeLa cells; experiment: Allosteric modulator assay with PB-GABA-Taxol in living HeLa cells; type: binding; details: allosteric modulator model; PB-GABA-Taxol 1.5 μM, verapamil 100 μM, 3 h, 37 °C
albumin = details: read-out: Kd for albumin; cited from earlier work
[7] = molecular target: purified GDP-bound microtubules; details: cited from earlier work

CC(=O)O[C@H]1C(=O)[C@@]2(C)[C@H]([C@H](OC(=O)c3ccccc3)[C@]3(O)C[C@H](O)C(C)=C1C3(C)C)[C@]1(OC(C)=O)CO[C@@H]1C[C@@H]2O [baccatin III]
Ki [1]: 17000 ± 3000 nM
Kd ([2]; ref 21): 6700 ± 2000 nM

CO[C@H]1C(=O)[C@]2(C)[C@@H](OC)C[C@H]3OC[C@@]3(OC(C)=O)[C@H]2[C@H](OC(=O)c2ccccc2)[C@]2(O)C[C@H](OC(=O)[C@H](O)[C@@H](NC(=O)OC(C)(C)C)c3ccccc3)C(C)=C1C2(C)C [cabazitaxel]
Ki [1]: 6 nM
Ki ([2]; ref 17): 7.4 ± 0.9 nM

COc1cc2c(c(OC)c1OC)-c1ccc(OC)c(=O)cc1[C@@H](NC(C)=O)CC2 [colchicine]
IC50 at 48 h [3]: 20 ± 8 nM
fluorescent microtubule phenotype [4]: disrupted the microtubule network

CC(=O)O[C@@]12CO[C@@H]1C[C@H](O)[C@@]1(C)C(=O)[C@H](O)C3=C(C)[C@@H](OC(=O)[C@H](O)[C@@H](NC(=O)OC(C)(C)C)c4ccccc4)C[C@@](O)([C@@H](OC(=O)c4ccccc4)[C@H]21)C3(C)C [docetaxel]
Ki [1]: 16 nM
Kd ([2]; ref 17): 6.8 ± 0.2 nM
Kd ([2]; ref 65): 25 ± 0.4 nM
Ki ([2]; cross-linked microtubules): 17 ± 6 nM

C/C(=C\c1csc(C)n1)[C@@H]1C[C@@H]2O[C@]2(C)CCC[C@H](C)[C@H](O)[C@@H](C)C(=O)C(C)(C)[C@@H](O)CC(=O)N1 [ixabepilone]
Ki [1]: 10 nM
Ki [5]: 7.6 ± 1.6 nM

COc1cc2cc(c1Cl)N(C)C(=O)C[C@H](OC(=O)[C@H](C)N(C)C(C)=O)[C@]1(C)O[C@H]1[C@H](C)[C@@H]1C[C@@](O)(NC(=O)O1)[C@H](OC)/C=C/C=C(\C)C2 [maytansine]
cooperativity factor α [6]: 0.21

CC(=O)O[C@H]1C(=O)[C@@]2(C)[C@H]([C@H](OC(=O)c3ccccc3)[C@]3(O)C[C@H](OC(=O)[C@H](O)[C@@H](NC(=O)c4ccccc4)c4ccccc4)C(C)=C1C3(C)C)[C@]1(OC(C)=O)CO[C@@H]1C[C@@H]2O [paclitaxel]
Ki [1]: 22 nM
fluorescent microtubule phenotype [4]: enhanced the formation of long microtubule fibers
Kd ([2]; ref 65): 70 ± 0.6 nM
Kd ([2]; ref 66): 15 nM
Kd ([2]; ref 68): 50 nM
Ki ([2]; cross-linked microtubules): 27 ± 11 nM
Ki ([2]; ref 21): 31 nM
Ki ([2]; ref 67): 19 nM
Kd (albumin): 120 nM

CC[C@]1(O)C[C@@H]2CN(CCc3c([nH]c4ccccc34)[C@@](C(=O)OC)(c3cc4c(cc3OC)N(C)[C@H]3[C@@](O)(C(=O)OC)[C@H](OC(C)=O)[C@]5(CC)C=CCN6CC[C@]43[C@@H]65)C2)C1 [vinblastine]
cooperativity factor α [6]: 0.18
Kd [7]: 190 to 1000 nM
